HEK293 NFkB inh: inhibitors of PMA/ionomycin-induced NF-kB reporter, primary screen, antigen receptor NF-kB inhibitor project, cell-based, HEK-293 luciferase reporter, luminescence | AID 465, 2006 | actives 0.21% (n = 62,000) | HEK-293 NF-kB luciferase reporter | inhibition, % at 3 µM;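 active means inhibition above the mean of all tested compounds plus 3 SD, cut at about 40% in these data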;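 further: 0% = stimulated DMSO wells and 100% = 10 µM reference inhibitor 5653914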
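System: NF-kB luciferase reporter HEK-293 cells | Replication: Single test | Control set: DMSO vs reference inhibitor | Evaluation: % inhibition | Schedule: 1 h pretreatment, 16 h stimulation, 37 °C | Probe or stimulus: PMA with ionomycin | Compound dosing: One dose, 3 µM | Detection: Luciferase luminescence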
AP ELISA ortho: alternative complement pathway inhibitors, primary screen, biochemical, ELISA, human serum, orthogonally pooled compounds | LPS-coated ELISA, C3 deposition; tested in compound mixtures | inhibition, % at 5 µM | actives 0.08% (n = 62,000) | AID 1235, 2008;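 active means inhibition above 30% in each of the two pooled mixtures holding the compound, so the lower value exceeds 30%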;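 further: 0% = serum in Mg-EGTA without compound and 100% = EDTA serum blank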
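Assay system: Human serum alternative complement pathway, C3 deposition on LPS-coated wells | Incubation: 1 h serum-compound exposure at 37 °C | Doses: 5 µM per compound in ten-compound mixtures | Read-out: Percent inhibition | Technique: ELISA with HRP anti-human C3 antibody, TMB substrate, absorbance 450 nm | Replication: Two pool placements per compound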
JNK3 blocker: JNK3 kinase activity inhibitors, primary screen, biochemical, human, purified enzyme | Mitogen-activated protein kinase 10 (Homo sapiens), P53779 | HTS | inhibition, % at 8 µM | actives 0.61% (n = 60,000) | AID 746, 2007; in the data active means inhibition above about 17%;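 further: 0% = DMSO and 100% = reference inhibitor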
Target sequence (P53779 whole entry, looked up): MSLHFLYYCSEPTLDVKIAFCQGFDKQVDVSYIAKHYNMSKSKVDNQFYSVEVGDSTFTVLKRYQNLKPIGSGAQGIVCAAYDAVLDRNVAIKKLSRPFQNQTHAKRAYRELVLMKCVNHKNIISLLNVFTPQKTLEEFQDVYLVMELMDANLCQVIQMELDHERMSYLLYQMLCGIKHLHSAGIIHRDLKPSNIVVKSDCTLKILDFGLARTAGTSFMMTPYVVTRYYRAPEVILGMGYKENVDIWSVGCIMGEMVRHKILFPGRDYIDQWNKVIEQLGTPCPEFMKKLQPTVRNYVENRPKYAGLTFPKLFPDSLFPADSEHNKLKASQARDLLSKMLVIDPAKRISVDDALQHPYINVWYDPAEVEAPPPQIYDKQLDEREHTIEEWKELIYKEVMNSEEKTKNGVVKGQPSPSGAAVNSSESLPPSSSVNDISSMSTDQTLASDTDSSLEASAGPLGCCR
MT1-MMP txn act: MT1-MMP promoter reporter activation – cell-based, luciferase luminescence, primary screen; AID 750, 2007; HT1080 MT1-MMP promoter luciferase reporter, overnight; stronger effect = higher value; actives 0.16% (n = 86,000); activation factor at 10 µM;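 active means activation factor of at least 2 for MT1-MMP transcription at 10 µM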
HER2 expr 66K: inhibitors of Her2 protein expression, primary screen, SKBR-3 cells, AlphaScreen, 66K library; HER2 level % of control, % at 10 µM; actives 0.69% (n = 65,000); SKBR-3 HER2 protein level, 18-24 h; stronger effect = lower value; AID 645, 2007;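 active means HER2 level under 5% of the carrier-only control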;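 further: 100% = DMSO carrier and 0% = 500 nM PU-H71 HSP90 inhibitor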
Active calls of the source: *; . = no result given. Most compounds without a hit are left out; they make up all but 1.1% or so of the library.

SMILES	HEK293 NFkB inh	AP ELISA ortho	JNK3 blocker	MT1-MMP txn act	HER2 expr 66K
Clc1ccc(COC(Cn2ccnc2)c2ccc(Cl)cc2Cl)cc1 (stereo unspecified)	.	18	5	1	-15*
Cc1nc2c(=O)n(C)c(=O)nc-2n(C)n1	.	.	.	0	.
O=C(c1ccco1)c1cn(Cc2ccc(Cl)cc2)c2ccccc12	.	.	.	1.3	.
CN1C(=O)/C(=C/c2ccc(N3CCCCCC3)o2)C(=O)NC1=S	.	.	.	2.2*	.
CCCCOC(=O)C1=C(N)OC2=C(C(=O)CCC2)[C@]12C(=O)N(C)c1ccccc12	-2	7	6	1.1	103
Clc1ccc(CSC(Cn2ccnc2)c2ccc(Cl)cc2Cl)cc1 (stereo unspecified)	.	13	0	1	82
CCn1nc(-c2ccccc2)nc2c(=O)n(C)c(=O)nc1-2	90*	6	55*	.	-14*
Cn1c(O)c(C=NC2CC(C)(C)NC(C)(C)C2)c(=O)n(C)c1=O	20	5	9	0.9	111
CCCCCCN=C(C)c1c(O)n(Cc2ccccc2)c(=O)[nH]c1=O	.	.	.	1.1	.
Nc1c(C(=O)NC2CCCC2)c2nc3ccccc3nc2n1CC1CCCO1 (stereo unspecified)	7	3	1	1.1	-28*
C[C@H]1CCC/C=C/C2C[C@H](O)CC2[C@H](O)/C=C/C(=O)O1 (stereo partly specified)	.	15	14	0.4	94
C[C@H]1CCC[C@@H](O)CCC/C=C/c2cc(O)cc(O)c2C(=O)O1	36	12	.	0.9	-14*
CCCCn1c(O)c(C(C)=NCC2CCCO2)c(=O)[nH]c1=O (stereo unspecified)	.	.	.	1	.
CCCCN1C(=O)NC(=O)C2(Cc3c(nc4c(C)cccn4c3=O)N3CCc4ccccc4C32)C1=O (stereo unspecified)	31	16	-2	1.1	1.2*
C[C@H]1CCC[C@H](O)CCCCCc2cc(O)cc(O)c2C(=O)O1	10	17	3	0.8	-10*
O=C(CCCCCn1c(=S)[nH]c2ccccc2c1=O)N1CCC2(CC1)OCCO2	7	13	28*	1.2	111
